Results reported in ChEMBL document CHEMBL4825680, “Structure-based discovery of potent and selective small-molecule inhibitors targeting signal transducer and activator of transcription 3 (STAT3)” (Eur J Med Chem, 2021).
Active and inactive are the calls of the source. The calls are words filed in the database; no cut-off is given here.

Tests used:
[1] = target: T1, Signal transducer and activator of transcription 3 (Homo sapiens, UniProt P40763); assay: Binding affinity to STAT3 (unknown origin) […]
T1 sequence (P40763 whole entry): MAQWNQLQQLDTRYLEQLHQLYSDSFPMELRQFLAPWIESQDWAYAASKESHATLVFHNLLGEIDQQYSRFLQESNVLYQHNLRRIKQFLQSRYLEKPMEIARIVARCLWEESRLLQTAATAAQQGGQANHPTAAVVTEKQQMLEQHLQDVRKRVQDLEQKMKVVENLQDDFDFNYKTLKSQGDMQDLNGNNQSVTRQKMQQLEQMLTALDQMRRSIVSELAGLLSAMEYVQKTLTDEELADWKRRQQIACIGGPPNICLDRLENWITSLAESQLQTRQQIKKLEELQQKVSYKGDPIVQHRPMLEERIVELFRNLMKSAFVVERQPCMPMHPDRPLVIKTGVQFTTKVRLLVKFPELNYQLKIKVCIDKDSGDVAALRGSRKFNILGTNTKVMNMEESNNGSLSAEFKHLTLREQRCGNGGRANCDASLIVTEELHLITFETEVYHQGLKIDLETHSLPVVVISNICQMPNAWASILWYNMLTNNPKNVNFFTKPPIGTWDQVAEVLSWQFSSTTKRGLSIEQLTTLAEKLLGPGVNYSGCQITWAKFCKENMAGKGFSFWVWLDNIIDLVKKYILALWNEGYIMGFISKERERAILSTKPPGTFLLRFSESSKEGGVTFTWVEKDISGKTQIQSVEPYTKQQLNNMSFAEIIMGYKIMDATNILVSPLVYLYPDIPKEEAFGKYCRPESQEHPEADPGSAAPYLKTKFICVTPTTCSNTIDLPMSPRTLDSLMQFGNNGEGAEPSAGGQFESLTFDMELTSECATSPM

[2] = target: T1, Signal transducer and activator of transcription 3; assay: Inhibition of STAT3 phosphorylation at Ser727 residue in human HCC70 cells at 3 uM after 3 hrs by Western blotting analysis; assay type: cell-based
[3] = Metabolic stability in human liver microsomes assessed as half life at 0.1 uM preincubated for 10 mins followed by NADPH addition and measured upto 60 mins by LC-MS/MS analysis; assay type: ADME, Microsome; conditions: time <=70 min
How it was run: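 Microsomes at 0.33 mg/mL in 0.1 M Tris pH 7.4 with 5 mM MgCl2; compound final 0.1 μM (0.01% DMSO, 0.005% BSA). Preincubated 10 min at 37 °C, then started with 1 mM NADPH. Sampled at 0, 7, 17, 30 and 60 min and quenched with cold methanol. Centrifuged, then analysed by LC-MS/MS.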

[4] = target: T1, Signal transducer and activator of transcription 3; assay: Inhibition of STAT3 in human HCC70 cells assessed as downregulation of Bcl-xL expression at 0.3 to 3 uM after 24 hrs by western blot analysis; assay type: cell-based; conditions: dose 0.3-3 µM
How it was run: (§1)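 TNBC cells given vehicle (0.1% DMSO) or graded compound levels for 24 h, lysed in RIPA with PMSF and phosphatase inhibitors. BCA-quantified lysate (20–50 µg) run on SDS-PAGE, transferred to PVDF, blocked in 5% BSA. Probed overnight at 4 °C for Bcl-xL, Mcl-1 and c-Myc, with β-actin. HRP secondary, ECL detection. Three independent experiments.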

[5] = tested on: HCC70; assay: Effect on total STAT1 level in human HCC70 cells at 0.3 to 3 uM after 3 hrs by Western blotting analysis; assay type: functional, cell-based; conditions: dose 0.3-3 µM
How it was run: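 Breast cancer cells were treated with vehicle (0.1% DMSO) or compound, then lysed in RIPA with PMSF and phosphatase inhibitors. 20–50 μg protein was run on 8 or 12% SDS-PAGE, blotted to PVDF, blocked in 5% BSA, probed with primary antibodies overnight at 4 °C, then HRP secondaries, with ECL detection.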

[6] = target: T1, Signal transducer and activator of transcription 3; assay: Inhibition of STAT3 in human MDA-MB-231 cells assessed as downregulation of Bcl-xL expression at 0.3 to 3 uM after 24 hrs by western blot analysis; assay type: cell-based; conditions: dose 0.3-3 µM; how it was run: as §1
[7] = tested on: MDA-MB-468; assay: Induction of apoptosis in human MDA-MB-468 cells assessed as early apoptotic cells at 1 uM after 48 hrs by Annexin-V-FITC/propidium iodide staining based flow cytometric analysis (reference value: 2.66%); assay type: functional
[8] = target: T1, Signal transducer and activator of transcription 3; assay: Inhibition of STAT3 phosphorylation at Tyr705 residue in human […] cells after 3 hrs by Western blotting analysis; assay type: cell-based; conditions: MDA-MB-468, dose 0.3-3 µM
[9] = tested on: MDA-MB-468; assay: Induction of apoptosis in human MDA-MB-468 cells assessed as early apoptotic cells at 3 uM after 48 hrs by Annexin-V-FITC/propidium iodide staining based flow cytometric analysis (reference value: 2.66%); assay type: functional
[10] = Toxicity in NOD/SCID mouse xenografted with patient-derived breast cancer cells assessed as morphological change in spleen at 5 to 15 mg/kg, […] once daily for 20 days by HE staining based assay; assay type: organism-based; conditions: in vivo, iv, 480 h, dose 5-15 mg/kg, time 20 day
How it was run: (§2)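 Female NOD-SCID mice implanted subcutaneously in the flank with about 2 mm³ TNBC PDX fragments. At about 100 mm³ tumour volume, randomised n=6/group: vehicle (PBS with 15% Cremophor EL), 5 or 15 mg/kg intraperitoneally daily. Killed at day 20; heart, liver, spleen, lung and kidney collected for morphological examination.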

[11] = Toxicity in mouse xenografted with human MDA-MB-231-4175 cells assessed as morphological change in liver at 5 to 15 mg/kg, […] once daily for 20 days by HE staining based assay; assay type: organism-based; conditions: in vivo, iv, dose 5-15 mg/kg, time 20 day
How it was run: as §2, with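 “aged 4–5 weeks, given 2×10^6–3×10^6 MDA-MB-231-4175 cells” for “implanted”, “flank.” for “flank with about 2 mm³ TNBC PDX fragments.”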

[12] = target: T1, Signal transducer and activator of transcription 3; assay: Inhibition of HA-tagged STAT3 dimerization (unknown origin) expressed in HEK293T cells after 24 hrs by confocal microscopic analysis; assay type: cell-based; conditions: dose 1-3 µM
How it was run: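 HEK-293T cells transfected with HA-STAT3 and Flag-STAT3. After 24 h, treated with vehicle (0.1% DMSO) or compound for 24 h, with IL-6 100 ng/mL added for 30 min. Fixed in paraformaldehyde, permeabilised with Triton X-100, stained with anti-HA and anti-Flag plus Alexa 488/555 secondaries and DAPI. Confocal imaging for colocalisation.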

[13] = Cmax in Sprague-Dawley rat at 10 mg/kg, po measured up to 24 hrs by LC-MS/MS analysis; assay type: ADME, organism-based; set-up: route oral, dose 10 mg/kg, time <=24; conditions: in vivo
How it was run: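 Male SD rats given a single oral dose of 10 mg/kg in DMSO/0.5% HPMC (5/95, v/v). Blood was drawn at 0.25, 0.5, 1, 2, 4, 8 and 24 h, and plasma was analysed by LC-MS/MS on a BEH phenyl column with a formic acid water/acetonitrile mobile phase.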

[14] = tested on: MDA-MB-231; assay: Induction of apoptosis in human MDA-MB-231 cells assessed as late apoptotic cells at 3 uM after 48 hrs by Annexin-V-FITC/propidium iodide staining based flow cytometric analysis (Rvb =3.05%); assay type: functional
[15] = target: T1, Signal transducer and activator of transcription 3; assay: Inhibition of STAT3 dependent transcriptional activity (unknown origin) expressed in HEK293T cells at 1 to 3 uM after 24 hrs by Dual-luciferase reporter gene assay; assay type: cell-based; conditions: dose 1-3 µM
How it was run: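 HEK-293T cells (2.5×10^4/well) co-transfected with pGL3-STAT3 (seven STAT3 binding-site copies; 50 ng), STAT3C (50 ng) and TK-Renilla (40 ng). After 24 h, treated with vehicle or compound for 24 h. Dual firefly/Renilla luciferase read on a luminometer.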

[16] = tested on: MDA231-LM2-4175; assay: Inhibition of cell migration in human MDA231-LM2-4175 cells incubated for 12 to 96 hrs by wound healing assay; assay type: functional, cell-based; conditions: dose 0.3-3 µM, time 12-96 hrs
How it was run: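 Cells grown to 100% confluence, then scratched with a pipette tip. Treated with 0–3 μM until vehicle-treated cells had migrated into the scratch. Images taken by microscope after about 12–96 h. Triplicate experiments.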

[17] = tested on: MDA231-LM2-4175; assay: Antitumor activity against human MDA231-LM2-4175 cells xenografted in mouse assessed as reduction in pY705-STAT3 expression at 5 to 15 mg/kg, iv administered once daily for 20 days by Western blotting analysis; assay type: functional, organism-based; conditions: dose 5-15 mg/kg, time 20.0 day
[18] = target: T1, Signal transducer and activator of transcription 3; assay: Inhibition of STAT3 phosphorylation at Ser727 residue in human MDA-MB-468 cells at 3 uM after 3 hrs by Western blotting analysis; assay type: cell-based
[19] = tested on: Breast cancer cell line; assay: Antitumor activity against patient-derived breast cancer cells xenografted in NOD/SCID mouse assessed as reduction in Mcl-1 expression at 5 to 15 mg/kg, iv administered once daily for 20 days by Western blotting analysis; assay type: functional, organism-based; conditions: Homo sapiens, dose 5-15 mg/kg, time 20.0 day

For `O=C(Cc1c(-c2ccccc2)nc2ccccn12)Nc1ccc2c(c1)S(=O)(=O)C=C2`, the Kd [1] was 0.432 µM, the inhibition [2] was “inactive” and the half-life at 0.1 µM [3] was 24.2 min. The inhibition [4] was “Active”, the Activity [5] was “inactive” and the inhibition [6] was “Active”. The Activity [7] was 24%, the inhibition [8] was “Dose-Dependent Effect” and the Activity [9] was 32.3%. The Activity [10] was “Non-Toxic”, the Activity [11] was “Non-Toxic” and the inhibition [12] was “Dose-Dependent Effect”. The Cmax [13] was 23.8 ng/mL, the Activity [14] was 11.5% and the inhibition [15] was “Active”. The inhibition [16] was “Dose-Dependent Effect”, the Activity [17] was “Active” and the inhibition [18] was “inactive”. For the same compound, the Activity [19] was “Active”.
